Source: PubChem BioAssay
This is a sample that favours compounds with a hit; in the whole collection about 2.1% have one here.
EWS-Fli block: blocks EWS/Fli oncoprotein-driven transcription; A673 NR0B1-luciferase reporter, viability-normalised; actives 0.67% (n = 350,000); AID 651661; inhibition, % at 12.6 µM;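 active = mean inhibition of at least 50% after viability correction, with every replicate also passing that limit; inconclusive = mean reaches 50% but only one of two replicates passes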;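 also: firefly luciferase signal divided by Alamar Blue viability fluorescence both relative to DMSO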
aSyn 5UTR inh: MLPCN primary screen, SNCA 5' untranslated region | alpha-synuclein 5'UTR reporter, inhibitor activity | inhibition, % (tested at 7.5 µM) | actives 0.82% (n = 300,000); in the data active = inhibition above about 60%; inconclusive = no clear call, values can overlap the other calls;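 also: H4 neuroglioblastoma cells stably carrying SNCA 5'UTR luciferase fusion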
LMP1 NFkB inh: Epstein-Barr LMP1 NF-kappaB reporter inhibition. LMP1-induced NF-kappaB luciferase reporter cells, luminescence. inhibition, % at 12.5 µM. actives 0.69% (n = 350,000). AID 504558; in the data active = inhibition above about 41%; inconclusive = no clear call, values can overlap the other calls
Shn3 3UTR inh: reduces Shn3 3'UTR luciferase signal in osteoblasts. inhibition, % at 12.5 µM. actives 0.52% (n = 360,000). Clone20 osteoblast Shn3 3'UTR firefly luciferase, 24 h;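 active = mean inhibition of at least 75% with every replicate also reaching 75%; inconclusive = mean inhibition at least 75% but some replicate below; inactive = mean inhibition below 75%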
PAX8 reporter: lowers PAX8-driven luciferase in RMG-I cells | RMG-I TPO-luciferase reporter, SteadyGlo, 24 h | inhibition, % at 12.6 µM | actives 1.2% (n = 360,000);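 active = mean replicate inhibition at least 60% with every replicate also reaching 60%; inconclusive = only one of the two criteria is met; inactive = mean below 60% and not all replicates reaching 60%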;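 also: luciferase light reporting Pax8 driven TPO promoter activity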
FN deposit inh: fibronectin deposition inhibition; AH1F fibroblasts, Alexa488-fibronectin deposition fluorescence, overnight; actives 0.086% (n = 350,000); inhibition, % at 12.6 µM;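 active = mean inhibition across replicates of 30% or more, regardless of how many single replicates reach that level; inconclusive = mean under 30% yet at least half of replicates reach 30%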
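Assay system: AH1F fibroblasts assembling fluorescent fibronectin matrix; Amount: 10000 AH1F cells per well; Buffer or medium: DMEM, 2% serum; Probe or stimulus: Alexa488-fibronectin, 24 nM final in well; Doses: single compound dose, delivered by pin transfer; Incubation: 1 h adhesion, overnight exposure; Measured by: fluorescence 485/525 nm; Read-out: fibronectin deposition inhibition.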
Hits are given with their value; n = inactive; u = inconclusive; x = no result given; + = active, no number.

SMILES	EWS-Fli block	aSyn 5UTR inh	LMP1 NFkB inh	Shn3 3UTR inh	PAX8 reporter	FN deposit inh
CN(C)CCCNc1c2ccccc2nc2ccccc12	n	71	n	94	n	n
O=C(C[C@@H]1C[C@H]2c3cc(NS(=O)(=O)c4ccc(F)cc4)ccc3O[C@H]2[C@@H](CO)O1)NCc1ccc(Oc2ccccc2)cc1	59	x	x	x	91	x
C[C@@H]1CN([C@@H](C)CO)C(=O)c2cc(-c3ccccc3F)cnc2O[C@H]1CN(C)C(=O)NC1CCCC1	n	x	x	x	n	n
COc1ccc(S(=O)(=O)N2CC[C@H]3[C@@H](CO)N(C)c4ccc(-c5ccc(F)cc5)cc4[C@H]32)cc1	n	x	x	x	n	n
CC(C)Cc1cc(-c2ccco2)c(C#N)c(N)n1	x	70	n	n	x	x
C=CC[C@@H](CC(=O)N(CCO)Cc1ccccc1)C(=O)N[C@@H](COC(=O)[C@@H](CC=C)CC(=O)OC(C)(C)C)Cc1c[nH]c2ccccc12	n	x	n	n	63.2	n
Cc1[nH]n(-c2ccccc2)c(=O)c1N=Nc1ccccc1C(=O)O	n	n	n	n	n	n
O=C(Nc1ccccc1)C(=O)Nc1ccccn1	x	n	n	n	x	n
COc1ccc2nc(-c3ccccn3)[nH]c2c1	n	n	n	n	n	n
CN(C)C(=S)SCC(=O)Nc1ccc(Cl)cc1Cl	75	n	n	n	n	x
COc1ccc2oc(-c3ccc(NC(=O)c4ccc(N5CCOCC5)c([N+](=O)[O-])c4)cc3)nc2c1	x	n	n	n	x	x
C[C@@H]1CN([C@@H](C)CO)C(=O)c2cc(NC(=O)NC3CCCCC3)ccc2O[C@@H](C)CCCCO[C@H]1CN(C)Cc1ccc(C(F)(F)F)cc1	n	x	x	x	78.5	x
CCCN1[C@@H]2c3ccc(-c4cccnc4)c(=O)n3C[C@H]1[C@H](CO)[C@H]2C(=O)NCCc1cn(C)cn1	n	x	x	x	n	x
O=C(NCCN1C(=O)S/C(=C\c2ccc(OC(F)F)cc2)C1=O)c1cnccn1	59	n	n	n	128	n
O=C(C[C@@H]1CC[C@H]2NC[C@H](O)COC[C@@H]2O1)Nc1ccccc1	n	x	x	x	n	n
COc1ccccc1N1CCN(C(=O)C2CCCN(S(=O)(=O)c3ccc4c(c3)CCCN4C(C)=O)C2)CC1 (stereo unspecified)	x	n	n	86.6	n	n
Cc1cc(C)nc(Sc2ccc([N+](=O)[O-])cc2[N+](=O)[O-])n1	x	n	n	n	94	n
O=C(C[C@@H]1C[C@@H]2c3cc(NC(=O)C4CCOCC4)ccc3O[C@@H]2[C@@H](CO)O1)NCc1ccc(Oc2ccccc2)cc1	n	x	x	x	n	x
O=C(NCC[C@@H]1CC[C@@H](NC(=O)c2ccccc2F)[C@@H](CO)O1)c1ccc2c(c1)OCO2	n	x	x	x	n	n
O=C1NC(Cc2ccc(O)cc2)c2nc3cc(F)c(F)cc3c(=O)n2-c2cc3ccccc3cc21 (stereo unspecified)	n	x	n	n	n	n
COC(=O)C1=C(C)N(CCCC(=O)O)C(=O)NC1c1cccc(Cl)c1Cl (stereo unspecified)	n	n	51	n	n	n
O=C(OCn1ncc(Cl)c(Cl)c1=O)c1ccccc1Cl	x	n	86.5	98.8	x	+
COc1ccc(NC(=O)N2CCCCN3[C@H](CO)[C@H](c4ccc(C5=CCCC5)cc4)[C@H]3C2)cc1	n	x	x	x	n	x
CO[C@@H]1CN(C)C(=O)c2ccc(NC(=O)C3CCCC3)cc2OC[C@H](C)N(CC2CC2)C[C@H]1C	n	x	x	x	n	n
C[C@@H]1CCCCO[C@@H](CN(C)Cc2ccc(C(F)(F)F)cc2)[C@@H](C)CN([C@H](C)CO)C(=O)c2cc(NC(=O)Nc3ccc(F)cc3)ccc2O1	n	x	x	x	n	n
SMILES	EWS-Fli block	aSyn 5UTR inh	LMP1 NFkB inh	Shn3 3UTR inh	PAX8 reporter	FN deposit inh
Cc1cccc2nc(-c3ccco3)c(Nc3ccccc3)n12	n	n	n	n	n	n
Cc1ccc(N(CC(=O)NCCc2ccc(F)cc2)S(=O)(=O)c2ccc(Cl)c([N+](=O)[O-])c2)c(C)c1	n	n	n	n	78	n
COc1cc(C=NO)nc(-c2ccccn2)c1	u	x	57.1	93.0	x	n
COc1ccc(S(=O)(=O)Nc2ccc3c(c2)C(=O)N([C@@H](C)CO)C[C@@H](C)[C@H](CN(C)S(=O)(=O)c2cccs2)OCCCC[C@H](C)O3)cc1	n	x	x	x	n	n
COc1cc2nc(SCc3ccc(F)cc3)n(Cc3cccs3)c(=N)c2cc1OC	x	n	n	n	x	n
Cc1noc(C)c1NC(=O)Nc1ccc2c(c1)CC(=O)N([C@H](C)CO)C[C@@H](C)[C@H](CN(C)C(=O)Nc1ccc(C(F)(F)F)cc1)O2	n	x	x	x	x	x
CN1CCN(C(=O)c2cc3c(c(-c4cccc(-c5ccc(C(=O)N(C)C)cc5)c4)n2)[C@H](CCO)N([S@@](=O)C(C)(C)C)C3)CC1	n	x	x	x	n	n
Cc1cc(C)cc(N2C(=O)C=CC2=O)c1	n	x	n	94.2	n	n
COc1cc(/C=C/C(=O)N2CCC=CC2=O)cc(OC)c1OC	70.2	x	n	n	105.2	n
C=CCNC(=S)Nc1sc2c(c1C(N)=O)CCCC2	n	n	x	n	n	n
Nc1nonc1-n1nnc(C(=O)N/N=C/c2cc(Br)ccc2O)c1CNc1ccccc1	x	70.2	n	n	n	n
CCCCCC(=O)N1C[C@@H](O)[C@H](n2cc(-c3ccc(F)cc3)nn2)C[C@@H]1c1ccc(Cl)cc1	n	x	n	n	n	n
Cc1ccc2sc(N(CCCN(C)C)C(=O)c3ccc(S(=O)(=O)N4CCc5ccccc5C4)cc3)nc2c1C	n	n	n	n	n	n
CC1CCN(c2ccc(-c3cccc(NC(=O)C(F)(F)F)c3)nn2)CC1	x	103	80	n	94	n
CCc1ccc(NC(=O)Nc2ccon2)cc1	x	n	n	n	n	n
Cc1noc(C)c1COc1cccc(C(=O)NCCc2c[nH]c3ccccc23)c1	54.7	n	n	n	n	n
C[C@@H]1COC(=O)[C@H](Cc2ccc(F)cc2)CC/C=C/C[C@@H](CC(=O)N[C@@H](CO)Cc2ccccc2)C(=O)N1	n	x	n	n	n	n
CCOC(=O)/C=C/S(=O)(=O)c1ccc(NC(C)=O)cc1	x	n	n	96.5	x	n
O=C(N/N=C/c1ccc([N+](=O)[O-])o1)c1cc2ccccc2o1	n	66	n	n	n	n
C[C@H]1CCCCO[C@H](CN(C)C(=O)NC2CCCCC2)[C@@H](C)CN([C@@H](C)CO)C(=O)c2cc(NS(=O)(=O)c3ccc(Cl)cc3)ccc2O1	n	x	x	x	71.2	n
O=C1C=Cc2cccc3ccc(O)c1c23	n	x	44	n	n	n
CC(NCc1ccc(OCc2ccc(Cl)cc2)cc1)C(O)c1ccccc1 (stereo unspecified)	n	n	n	97	n	n
